# Assay outcomes deposited in PubChem by several laboratories.
# Beta2AR agonist = agonists of human beta-2 adrenergic receptor inducing internalization | P07550 | Am2.2-beta2AR cells, FAP receptor internalization, flow cytometry | response, % (concentration not given with the values) | 340,000 compounds, 0.43% hits;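 active means response above a set limit, near 3 SD of response in nonfluorescent compounds, cut at about 42% in these data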
# aDG glyco act = alpha-DG glycosylation activation; AID 624168; 360,000 compounds, 0.22% hits; activation, % at 10 µM; Pro5-aDG cells, alpha-DG glycosylation AlphaScreen (IIH6); 0% Pro5, 100% B10-LARGE cell signal;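 active means activation of at least 8% versus controls, or a plate z-score of at least 8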;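 further: Pro5 are CHO cells carrying HIG-tagged alpha-DG that lacks glycosylation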
# H9c2 protect = modulators protecting cardiomyocytes from myocardial damage; protection from H2O2 cell death, % at 20 µM; AID 588492; H9c2 cardiomyocytes, H2O2 injury protection, ATPLite, 2 h; 360,000 compounds, 0.63% hits;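 active means compounds giving at least 50% protection of heart cells from peroxide-induced death in the single-dose screen, raw or plate-pattern-corrected value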;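 further: 0% = DMSO wells with peroxide and 100% = DMSO wells without peroxide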
# PfGluPho inh = PfG6PD (Plasmodium falciparum) enzyme inhibition; PfGluPho enzyme, NADPH resazurin-diaphorase fluorescence; inhibition, % at 20 µM; 350,000 compounds, 0.78% hits;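 active means inhibition reaching at least a set limit at 20 µM in the primary screen, cut at about 59% in these data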;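 further: 0% = DMSO wells with substrate and 100% = DMSO wells lacking glucose-6-phosphate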
# UCH37 inh = human UCH37 deubiquitinating enzyme inhibition; purified proteasome/UCH37, Ub-AMC cleavage fluorescence; 330,000 compounds, 0.33% hits; inhibition, % (no concentration beside the values);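 active means mean inhibition over replicate wells above about 20%, limit read from the data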;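 further: 0% = compound-free wells with enzyme and 100% = wells lacking proteasome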
#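 Material: Human UCH37 enzyme supplied as purified proteasome complex | Schedule: 30 min compound-proteasome preincubation then 25 min substrate reaction, room temperature | Detection: AMC fluorescence from Ub-AMC cleavage, excitation 355 nm, emission 460 nm | Benchmarks: Wells without proteasome as full block, compound-free enzyme plus substrate as uninhibited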
# HKDC1 inh = inhibitors of human hexokinase HKDC1; Q2TB90; recombinant HKDC1, G6PDH/diaphorase resazurin coupled fluorescence; inhibition, % at 20 µM; 340,000 compounds, 0.16% hits; AID 493160;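 active means inhibition above about 35% when tested at 20 µM, limit read from the data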;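 further: plate controls were DMSO wells with enzyme for no effect and DMSO wells lacking enzyme for full effect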
# Target sequence (Q2TB90 whole entry, looked up): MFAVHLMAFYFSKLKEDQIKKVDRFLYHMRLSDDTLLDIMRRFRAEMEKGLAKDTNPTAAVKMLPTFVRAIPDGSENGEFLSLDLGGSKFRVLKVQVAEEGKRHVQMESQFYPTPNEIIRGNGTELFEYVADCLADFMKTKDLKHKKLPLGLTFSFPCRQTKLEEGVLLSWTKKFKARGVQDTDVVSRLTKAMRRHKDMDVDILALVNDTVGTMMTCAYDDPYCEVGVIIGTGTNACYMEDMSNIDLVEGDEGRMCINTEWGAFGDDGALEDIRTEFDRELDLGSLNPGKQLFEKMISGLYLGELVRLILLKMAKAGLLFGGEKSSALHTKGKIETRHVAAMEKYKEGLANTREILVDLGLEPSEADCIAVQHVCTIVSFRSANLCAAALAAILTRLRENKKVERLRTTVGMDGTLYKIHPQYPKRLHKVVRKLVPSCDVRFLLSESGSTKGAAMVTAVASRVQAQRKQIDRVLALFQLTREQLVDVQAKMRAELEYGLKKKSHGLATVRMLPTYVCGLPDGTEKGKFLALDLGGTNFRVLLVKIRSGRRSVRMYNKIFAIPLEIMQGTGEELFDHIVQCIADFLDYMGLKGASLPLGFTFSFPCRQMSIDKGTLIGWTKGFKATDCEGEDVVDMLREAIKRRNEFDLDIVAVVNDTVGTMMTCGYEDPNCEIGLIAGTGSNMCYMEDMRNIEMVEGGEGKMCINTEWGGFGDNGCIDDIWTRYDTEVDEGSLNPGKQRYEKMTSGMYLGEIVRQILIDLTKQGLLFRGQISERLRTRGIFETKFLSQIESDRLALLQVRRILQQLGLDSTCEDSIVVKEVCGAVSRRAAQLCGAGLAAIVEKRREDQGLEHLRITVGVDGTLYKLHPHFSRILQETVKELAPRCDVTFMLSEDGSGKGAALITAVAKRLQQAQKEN
#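 Incubation: 90 min at room temperature in dark / Material: recombinant HKDC1 (HK5) hexokinase enzyme, produced in-house / Quantity: enzyme 5 µg/mL final / Compound: one dose of 20 µM, 1% DMSO / Reagent: glucose and ATP substrates / Buffer or medium: Tris pH 8.0 buffer with MgCl2, Tween-20, BSA, BME / Technique: resorufin fluorescence at 613 nm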
# UCH37 reconfirm = UCH37 Ub-AMC cleavage inhibition, confirmed; shares compounds with UCH37 inh; Proteasome-bound UCH37, Ub-AMC cleavage fluorescence; inhibition, % at 20 µM; 480 compounds, 27% hits; AID 624100;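 active means average inhibition over replicates above about 50%, so the earlier screening hit is confirmed, limit read from the data; inactive means the rest, counted as false positives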;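 further: based on cleavage rate fitted by regression over a 30 min kinetic read; 0% = proteasome plus Ub-AMC and 100% = Ub-AMC without proteasome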
# Starred values were filed as active, the others as inactive; . = no result given. Most compounds without a hit are left out; they make up all but 2.1% or so of the library.
SMILES,Beta2AR agonist,aDG glyco act,H9c2 protect,PfGluPho inh,UCH37 inh,HKDC1 inh,UCH37 reconfirm
COC(=O)COc1ccc(S(=O)(=O)NCCC2=CCCCC2)cc1C,5,0,-17,1,55*,-8,60*
CN(Cc1ccccc1)C(=O)c1cccc(NC(=O)Cc2ccc([N+](=O)[O-])cc2)c1,-6,1,-6,1,41*,-2,9
CC(=O)Nc1cc(-c2ccc(C(=O)N3CCOCC3)cc2)cn2c(-c3ccccc3)cnc12,.,0,5,.,.,.,.
CCCN1CCC(=NNc2ccc(S(=O)(=O)N3CCOCC3)cc2[N+](=O)[O-])CC1,19,0,9,-4,44*,-7,0
CC1CC(=NNC(=O)c2cccs2)CC(C)(C)C1 (stereo not drawn),.,.,.,.,-2,.,.
COc1ccc(C=NN2CCOCC2)cc1O,.,.,.,.,1,.,.
CCCCC(=O)NN=Cc1sccc1C,.,.,.,.,1,.,.
O=S(=O)(O)c1cc(O)c2cc(Nc3ccccc3)ccc2c1,-2,0,0,9,-91,22,.
Cc1ccc(-c2n[nH]c(=S)n2N=C/C=C/c2ccccc2[N+](=O)[O-])cc1,.,.,.,.,7,.,.
CC(Sc1nnc(-c2cccnc2)n1N)C(=O)NCCC1=CCCCC1 (stereo not drawn),-8,0,7,-1,63*,3,52*
c1ccc(-n2cnc3ccccc32)nc1,-17,0,0,-4,2,-10,.
O=C(CCc1ccccc1)NN=Cc1cc2c(cc1Br)OCO2,.,.,.,.,1,.,.
COc1cc(OC)c(OC)cc1/C=C1\Oc2cc(OCC(=O)N3Cc4ccccc4C[C@H]3C(=O)O)ccc2C1=O,-4,0,0,5,27*,21,18
COc1ccc(N(C(=O)c2ccc(Cl)cc2)C2=CC3CCC(C2)N3C)cc1 (stereo not drawn),4,4,11,-1,42*,-8,0
CCOC(=O)CSc1ncnc2c1nnn2-c1ccc(F)cc1,13,0,-23,-4,3,-2,.
CC(=O)C(=NNc1ccccc1Cl)Sc1nnc(-c2ccccc2)n1-c1ccccc1,.,.,.,.,3,.,.
CC(=O)N(N=C1Sc2ccccc2C1=O)c1ccc(C)cc1C,.,.,.,.,35*,.,26
CCOc1cc(C=NNC(=O)c2cccs2)cc([N+](=O)[O-])c1O,.,.,.,.,30*,.,40
CCOC(=O)C1=C(C)OC2(O)c3ccccc3C(=O)C12O (stereo not drawn),-10,0,3,0,79*,-13,72*
O=S(=O)(NN=Cc1cn(-c2ccccc2)nc1-c1ccccc1)c1ccccc1,.,.,.,.,0,.,.
CC(=NNC(=O)C1CC1)c1cccnc1,.,.,.,.,2,.,.
O=C(CNC(=O)c1ccc(S(=O)(=O)N2CCCC2)cc1)NN=Cc1ccccc1,.,.,.,.,3,.,.
C=CCN1C=CC(=C/C=C(/C#N)C(=O)OCC)C=C1,-27,0,-21,17,32*,-1,41
CC[n+]1c(/C=C/c2c[nH]c3ccccc23)ccc2cc(C)ccc21,.,.,.,9,29*,5,42
Cc1ccc(N2C(=O)[C@@H]3[C@H](C2=O)C2c4ccccc4C=CN2[C@@H]3C(=O)c2ccco2)c(C)c1 (stereo partly drawn),20,0,5,-4,28*,8,3
SMILES,Beta2AR agonist,aDG glyco act,H9c2 protect,PfGluPho inh,UCH37 inh,HKDC1 inh,UCH37 reconfirm
O=C1Cc2ccccc2C(=O)N1CCc1ccccc1,-12,0,1,-7,62*,-2,10
CN1C2CCC1/C(=C/c1cccn1C)C(=O)/C2=C\c1cccn1C,6,0,9,14,29*,-10,15
O=C(CNC(=O)c1ccncc1)NN=Cc1ccc(O)cc1O,.,.,.,.,6,.,.
O=C(O)c1cccc2cc(-c3ccccc3)oc(=O)c12,12,0,0,-13,-261,-6,.
O=[N+]([O-])c1ccccc1-c1ccc(C(=S)N2CCN(c3ccccc3)CC2)o1,2,0,-6,49,6,16,.
CC(=O)c1c(C)[nH]c(C2=NNC(=NC(C)(C)C)SC2)c1C,6,0,1,8,8,-15,.
NC(=O)COC(=O)c1ccc(Cl)c(S(=O)(=O)N(Cc2ccccc2)c2ccc(Cl)cc2)c1,3,0,0,0,39*,-4,-37
O=[N+]([O-])c1cc(F)c2cccnc2c1O,2,0,15,33,29*,17,48
O=C(NCCC1=CCCCC1)c1ccc(Br)o1,2,0,-6,-10,83*,3,91*
O=C1C(O)=C(O)C(=O)c2ccccc21,97*,0,-7,1,72*,2,-38
C[C@H](NC(=O)c1nc[nH]c1C(=O)N[C@@H](C)C(=O)OC(C)(C)C)C(=O)OCc1ccccc1,-2,0,-2,20,35*,0,-30
CCOC(=O)C1=C(COC(=O)c2ccc([N+](=O)[O-])s2)NC(=O)NC1C (stereo not drawn),0,1,7,14,83*,2,27
CC(=NNC(=O)CCn1nnc2ccccc21)c1cccs1,.,.,.,.,4,.,.
CC(=O)C1=C(C)OC2(O)c3ccccc3C(=O)C12O (stereo not drawn),-7,0,5,-8,77*,-7,71*
CC(=NNC(=S)NCC(C)(C)C)c1cc(F)cc(F)c1O,.,.,.,.,-5,.,.
CCc1nnc(NC(=O)CCC(=O)N2CCN(Cc3ccccc3)CC2)s1,-11,0,15,3,3,-9,.
CN(CC(=O)Nc1ccc(Cl)c(C(F)(F)F)c1)C(=O)CCCc1nc2ccccc2c(=O)[nH]1,-1,0,37,44,2,1,.
CC(=O)Nc1cccc(C(C)=NNC(=O)c2ccc(O)cc2)c1,.,.,.,.,2,.,.
CN1C(=O)/C(=C/C=C2/CCCN2C)N(C)C1=S,10,0,1,-14,34*,-14,29
O=C(NCCC1=CCCCC1)C1COc2ccccc2O1 (stereo not drawn),2,1,0,7,47*,4,67*
Cc1ccc(-n2c(C)cc(C=NNC(=O)c3ccncc3)c2C)c(C)c1,.,.,.,.,7,.,.
CCOC(=O)N1CCN(C2=C(NS(=O)(=O)c3ccc(C)cc3)C(=O)c3ccccc3C2=O)CC1,-12,3,-12,-3,42*,13,53*
CCc1nc2ccc(C(=O)NCCc3ccc(OC)c(OC)c3)cc2nc1CC,12,0,2,3,3,-3,.
CCN(CC)C(=O)c1ccc(/C=C/c2c[nH]c3ccccc23)[n+](C)c1,-48,0,0,23,29*,-10,33
CC12CCC(=O)C=C1CCC1C2C(O)CC2(C)C(c3csc(N)n3)CCC12 (stereo not drawn),7,2,-24,19,0,-1,.
